Source: PubChem BioAssay (several laboratories)
LEDGF integ inh: blockers of LEDGF/p75-dependent integrase strand transfer – biochemical, TR-FRET, high throughput, primary screen | inhibition, % at 3.7 µM | 370,000 tested, 0.64% active | HIV-1 integrase (with human LEDGF/p75) | TR-FRET IN-LEDGF/p75 DNA integration, Eu/Cy5;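 active = inhibition above the screen-wide mean plus 3 SD, cut at about 13% in these data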;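 note: signal is the Cy5 over europium emission ratio at 671 and 618 nm; 0% = plate median of compound wells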
UHRF1 binding: UHRF1 methylated DNA binding inhibitors, primary screen, counter-screen for MBD2 inhibitor project, biochemical, TR-FRET, human UHRF1, single concentration; inhibition, % at 4.4 µM; E3 ubiquitin-protein ligase UHRF1 (Homo sapiens), Q96T88; AID 687016, 2013; 370,000 tested, 0.75% active; UHRF1 binding to methylated oligo; in the data active = inhibition above about 21%;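 note: UHRF1 SRA domain binding a hemimethylated CpG hairpin DNA probe; 0% = median of test compound wells and 100% = reference inhibitor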
MBD2 DNA inh: inhibitors of MBD2 binding to methylated DNA, primary screen, biochemical, TR-FRET, DNA-binding domain, human | Methyl-CpG-binding domain protein 2 (Homo sapiens), Q9UBB5 | MBD2 binding to methylated oligonucleotide | inhibition, % at 4.4 µM | 370,000 tested, 0.31% active | AID 686964, 2013; in the data active = inhibition above about 13%
Target sequence (Q9UBB5 whole entry, looked up, the tested form may be a part): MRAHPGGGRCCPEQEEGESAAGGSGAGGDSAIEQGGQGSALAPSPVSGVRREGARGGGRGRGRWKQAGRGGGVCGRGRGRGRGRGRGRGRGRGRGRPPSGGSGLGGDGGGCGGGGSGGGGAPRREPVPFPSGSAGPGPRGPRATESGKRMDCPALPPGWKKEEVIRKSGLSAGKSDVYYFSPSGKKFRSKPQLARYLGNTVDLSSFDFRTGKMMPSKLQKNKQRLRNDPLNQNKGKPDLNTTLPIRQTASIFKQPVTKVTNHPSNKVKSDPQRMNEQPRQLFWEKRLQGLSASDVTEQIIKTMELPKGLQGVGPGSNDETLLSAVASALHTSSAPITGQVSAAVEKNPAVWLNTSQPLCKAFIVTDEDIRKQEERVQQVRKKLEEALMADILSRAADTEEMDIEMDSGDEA
TDP2 absorb: human TDP2 enzyme inhibitors, primary screen, biochemical, epi absorbance, recombinant enzyme. inhibition, % at 12.8 µM. T5PNP hydrolysis, p-nitrophenol absorbance 415 nm. 370,000 tested, 0.34% active. Tyrosyl-DNA phosphodiesterase 2 (Homo sapiens), O95551. AID 720702, 2013;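 active = inhibition above the mean of all tested compounds plus 3 SD, set per campaign, cut at about 25% in these data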;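 note: 0% = DMSO with enzyme and 100% = buffer with substrate but no TDP2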
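Test system: human TDP2 enzyme; Input: 120 nM TDP2 per well; Buffer or medium: Mg2+-containing Tris-HCl buffer, pH 7.5; Reagent: 5 mM T5PNP; Dosing: 12.8 µM single point, 1% DMSO; Incubation: reaction 2 h, 37 °C; Detection: p-Nitrophenol epi absorbance; Read-out: % inhibition relative to enzyme-containing and enzyme-free wells; Replicates: single well per compound.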
Casp6 inh: human caspase-6 inhibitors, primary screen, biochemical, VEID-R110 fluorescence, single point, set 2 | 350,000 tested, 0.53% active | purified caspase-6, Z-VEID-R110 cleavage fluorescence | inhibition, % at 12.5 µM | AID 686996, 2013 | P55212;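 active = mean inhibition across replicates at least about 35%, with every replicate also reaching that limit, limit read from the data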;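 note: 0% = median of neutral control wells and 100% = no fluorescence left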
Target sequence (P55212 24-179 limits assumed): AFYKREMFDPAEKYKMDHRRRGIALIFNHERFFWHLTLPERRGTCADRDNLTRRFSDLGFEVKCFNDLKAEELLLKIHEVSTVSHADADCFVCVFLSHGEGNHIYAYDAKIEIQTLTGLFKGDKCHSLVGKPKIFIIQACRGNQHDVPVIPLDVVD
Target sequence (P55212 194-293 limits assumed): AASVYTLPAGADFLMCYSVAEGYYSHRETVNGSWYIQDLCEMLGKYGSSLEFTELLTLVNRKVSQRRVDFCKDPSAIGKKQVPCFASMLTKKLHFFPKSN
NSD2 inh: NSD2 histone methyltransferase inhibitors, primary screen, biochemical, AlphaScreen, single concentration, set 2; inhibition, % at 12.5 µM; NSD2 peptide methylation, 120 min; Histone-lysine N-methyltransferase NSD2 (Homo sapiens), O96028; AID 743445, 2014; 310,000 tested, 0.54% active; in the data active = inhibition above about 50%
TDP2 confirm: human TDP2 enzyme inhibitors, retest, confirmation, biochemical, epi absorbance, recombinant enzyme; shares compounds with TDP2 absorb; absorbance read-out; inhibition, % at 12.8 µM; 1,100 tested, 22% active; AID 743263, 2014; in the data active = inhibition above about 25%;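 note: 0% = vehicle with enzyme and 100% = no enzyme buffer only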
IN multimer act: HIV-1 IN multimer formation enhancers, counter-screen for LEDGF/p75 integration inhibitor project, biochemical, TR-FRET; shares compounds with LEDGF integ inh; TR-FRET HIV-1 integrase multimerization; activation, % at 7.7 µM; 2,000 tested, 17% active; in the data active = activation above about 8.9%
TR-FRET interf: TR-FRET optical interference artefacts, confirmation, artefact control for LEDGF/p75-dependent integration inhibitor project, biochemical, HIV-1 IN multimerization; inhibition, % at 7.7 µM; 2,000 tested, under 10 active; TR-FRET optical interference counterscreen; shares compounds with LEDGF integ inh;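 active = inhibition above the mean over all tested compounds plus 3 SD, which no compound reached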;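 note: 0% = integrase with antibodies and DMSO and 100% = antibodies without integrase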
IN-LEDGF confirm: inhibitors of HIV-1 IN-LEDGF/p75 DNA integration, confirmation, biochemical, TR-FRET | shares compounds with LEDGF integ inh | TR-FRET LEDGF/p75-dependent HIV-1 integration | inhibition, % at 3.7 µM | 2,000 tested, 36% active | AID 1053136, 2014; in the data active = inhibition above about 14%
Alpha artifact: AlphaScreen signal interference with preloaded methylated product, dose response, artefact control for NSD2 inhibitor project, biochemical, cherry-picked samples; shares compounds with NSD2 inh; AlphaScreen artifact counterscreen, preloaded methylated H4 peptide; AC35, µM (titrated, usually from 10 µM), inactives show top-dose activity change, negative = signal loss; 1,500 tested, 9.4% active; AID 1053174, 2014; call rule not given here
* = called active by the depositor; · = no result given. A selection: hits, their analogues and other compounds. The true share with any hit is near 1.8%.

SMILES | LEDGF integ inh | UHRF1 binding | MBD2 DNA inh | TDP2 absorb | Casp6 inh | NSD2 inh | IN multimer act | TR-FRET interf | IN-LEDGF confirm | others
CN(C)CCCNC(=O)[C@@H]1[C@@H](CO)[C@@H]2Cn3c(ccc(C4=CCCC4)c3=O)[C@H]1N2Cc1cocn1 | · | · | · | · | 0.5 | · | · | · | ·
Cc1c(C)n(Cc2ccccc2)c2ccc(C(=O)NCCN3CCOCC3)cc12 | -4.5 | -1.9 | -0.1 | -4.1 | -7.2 | 9.5 | · | · | ·
COC1=C(Nc2ccc(OC)cc2)C(=O)c2ccccc2C1=O | 18.0* | -7.8 | -3.4 | 60.3* | · | 65.6* | 6.9 | -24.7 | -2.0 | TDP2 confirm=3.9;Alpha artifact=5.5µM*
C=CCn1c(SCc2c(F)c(F)c(F)c(F)c2F)nc(O)cc1=O | 1.1 | 0.0 | 2.4 | 42.7* | · | 1.3 | · | · | · | TDP2 confirm=7.8
COCC(=O)N(C)C[C@H]1Oc2ncc(C#Cc3cccnc3)cc2C(=O)N([C@H](C)CO)C[C@H]1C | · | · | · | · | 0.5 | · | · | · | ·
O=C(O)c1cc(O)c2c(c1)C(=O)c1cc(O)cc(O)c1C2=O | 20.2* | 26.3* | -3.5 | 7.3 | 33.2 | · | 44.1* | -157.0 | 24.6*
O=S(=O)(Nc1ccc(O)c2ccccc12)c1cccs1 | 26.0* | 0.5 | -6.5 | 49.8* | 53.1* | · | 2.5 | -8.8 | 12.7 | TDP2 confirm=30.1*
O=C(NCc1ccccc1)[C@]1(Cc2ccccc2)N=C(c2ccc(OCCCO)cc2)O[C@@H]1c1ccccc1 | · | · | · | · | -3.0 | · | · | · | ·
CCOC(=O)C1=C(C)N(c2ccc(C)cc2)C(=O)/C1=C\c1cccs1 | 58.3* | 6.2 | 0.0 | -12.1 | · | 5.8 | 1.7 | -8.8 | 7.1
C[n+]1cccc2cccc([O-])c21 | 15.1* | 10.2 | 1.6 | 27.4* | 52.0* | 103.2* | 8.4 | -29.4 | 53.6* | TDP2 confirm=28.4*;Alpha artifact=-2.5%
CC(C)NC(=O)Nc1ccc2c(c1)C(=O)N([C@@H](C)CO)C[C@@H](C)[C@@H](CN(C)Cc1ccc(C(F)(F)F)cc1)O2 | · | · | · | · | 0.7 | · | · | · | ·
CN(CCCC(=O)Nc1ccc(OC(F)F)cc1)S(=O)(=O)c1ccc(F)cc1 | -1.7 | -0.4 | 1.2 | 27.9* | -3.8 | -2.9 | · | · | · | TDP2 confirm=6.1
CC(C)(C)C(=O)[C@@H]1[C@@H]2C(=O)N(c3ccc4c(c3)OCCO4)C(=O)[C@@H]2C2c3ccccc3C=CN21 (stereo partly drawn) | 7.6 | -4.4 | 0.2 | 27.1* | · | 2.0 | · | · | · | TDP2 confirm=8.6
CCOC(=O)C1=C(COC(=O)c2ccc([N+](=O)[O-])s2)NC(=O)NC1C (stereo not drawn) | 31.1* | 2.9 | -0.7 | 38.7* | 89.4* | 103.6* | 0.5 | -1.6 | 60.6* | TDP2 confirm=41.5*;Alpha artifact=0.2%
N#CCC1(O)C(=O)N(Cc2ccccc2)c2ccccc21 (stereo not drawn) | 76.1* | -3.4 | 1.5 | -2.2 | -2.6 | · | 0.7 | -3.4 | -10.2
C[C@H](CO)N1C[C@H](C)[C@H](CN(C)S(=O)(=O)c2ccc3c(c2)OCCCO3)OCc2cn(nn2)CCCC1=O | · | · | · | · | -2.8 | · | · | · | ·
CC1(C)OC(C)(C)/C(=C/Nc2ccc(O)cc2)C1=O | 21.1* | 5.5 | 3.5 | 10.7 | · | 11.5 | 44.6* | -158.3 | 31.0*
CCOc1nc2c(c(C)nn2-c2ccccc2)c(C)c1CCC(=O)NCCN1CCOCC1 | · | · | · | · | · | -0.3 | · | · | ·
CCOc1ccc(NC2=C(OC)C(=O)c3ccccc3C2=O)cc1 | 6.3 | -7.5 | -17.9 | 26.4* | · | 53.0* | · | · | · | TDP2 confirm=22.2;Alpha artifact=3.74µM*
COC1=Nc2ccccc2N2CCN=C12 | -1.3 | 1.0 | 2.9 | -2.1 | -0.8 | -4.5 | · | · | ·
CCc1nc2c(OCc3ccc(Cl)cc3)cccn2c1N(C=O)Cc1ccccc1 | -4.0 | -0.2 | -0.1 | -0.4 | 3.9 | 0.4 | · | · | ·
Cc1ccc2c(c1C)-c1c(ccc(C)c1C)C(=O)C2=O | 14.1* | -2.0 | -6.4 | 79.3* | 7.7 | 85.2* | 3.6 | -12.5 | 68.8* | TDP2 confirm=67.3*;Alpha artifact=-7.5%
Nn1cnnc1N/N=C\c1ccc(-c2ccccc2[N+](=O)[O-])o1 | 38.5* | 11.1 | -3.0 | 65.8* | 10.3 | 97.5* | 2.4 | -8.5 | 1.2 | TDP2 confirm=39.0*;Alpha artifact=-4.7%
CCCC(=Nc1ccc(N)cc1)C1=C(O)C(C(=O)OC)C(C)(C)CC1=O (stereo not drawn) | 53.8* | 17.0 | 3.2 | 52.6* | · | · | 21.1* | -74.8 | 5.2 | TDP2 confirm=11.7
COc1ccc2c3c([nH]c2c1)[C@H](CO)N(Cc1ccccc1)CC31CCN(C(=O)Nc2cccc(F)c2)CC1 | · | · | · | · | -2.4 | · | · | · | ·
SMILES | LEDGF integ inh | UHRF1 binding | MBD2 DNA inh | TDP2 absorb | Casp6 inh | NSD2 inh | IN multimer act | TR-FRET interf | IN-LEDGF confirm | others
O=S(=O)(c1ccc(-c2ccon2)s1)N1CCCC1 | 0.3 | -1.0 | 1.1 | 26.5* | 3.3 | -0.2 | · | · | · | TDP2 confirm=5.4
COc1cc(NCCCNC(C)C)c2nccc(C)c2c1 | 12.4 | -3.3 | -8.8 | 27.7* | 87.9* | 106.6* | · | · | · | TDP2 confirm=27.6*;Alpha artifact=-4.4%
CCOC(=O)CNC(=O)CN1C(=O)CCS(=O)(=O)c2ccccc21 | -0.5 | 0.0 | -0.7 | 1.1 | · | -0.6 | · | · | ·
C#CCNC(=O)C1=C[C@H](c2cn(C(C)=O)c3ccccc23)C[C@H](OCCCCO)O1 | · | · | · | · | -0.6 | · | · | · | ·
CCOc1ccc(CCNC(=O)C2CC=CCC2C(=O)OC(C)C)cc1OCC (stereo not drawn) | 5.1 | 1.4 | 2.9 | -7.5 | · | 0.5 | · | · | ·
O=C(NCC[C@@H]1CC[C@@H](NC(=O)C2CCCC2)[C@@H](CO)O1)c1cnccn1 | · | · | · | · | -1.2 | · | · | · | ·
